Values belong to the molecule of their own block, whether it stands above or below them.
Experiments:
Rattus norvegicus [1] = organism: Rattus norvegicus; assay: The catalepsy was measured in rat by using bar test; format: functional
Summary of the method: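 Horizontal bar 7 cm high, 1.5 cm diameter. Rat forepaws placed over it at 20, 40, 60, 90, 120 and 240 min after ip dosing. Descent latency timed, 60 s cutoff. Cataleptic = mean over 15 s from the three longest latencies. Saline controls included.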

D(2) dopamine receptor [2] = target: T1, D(2) dopamine receptor (Rattus norvegicus, UniProt P61169); assay: Inhibition of [3H]raclopride binding to rat striatal dopamine receptor D2
Summary of the method: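 Rat striatal membranes were homogenised in 0.05 M Tris-HCl pH 7.6, washed by centrifugation, then resuspended with 0.1% ascorbic acid and salts at 5 mg original wet weight/mL. Nonspecific binding was set with 1 μM (+)-butaclamol. Filtration on glass-fibre filters, scintillation counting. Ki by nonlinear regression (LIGAND), Cheng–Prusoff, all experiments pooled.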

Rattus norvegicus [3] = assay: Block of apomorphine-induced response measured as hypothermia injected ip 30 min prior to apomorphine hydrochloride(1 mg/kg, sc); format: functional
Summary of the method: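 Male Sprague-Dawley rats (200–250 g) housed at 21 ± 0.5 °C, groups of n = 6, given saline or compound ip 30 min before apomorphine HCl 1 mg/kg sc. Rectal core temperature taken before dosing, before apomorphine and 15 min after it. Changes are percent of control mean.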

Rattus norvegicus [4] = assay: Block of apomorphine-induced response measured as hyperactivity injected ip 60 min prior to apomorphine hydrochloride(1 mg/kg, sc); format: functional
Summary of the method: (§1)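 Male Sprague-Dawley rats (270–325 g). Compounds in saline or acetic acid/water given ip (5 ml/kg) 60 min before apomorphine HCl 1 mg/kg sc into neck. […] At least six dose levels, 6–8 rats each. ED50 by regression with Fieller's theorem 95% confidence limits.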

Rattus norvegicus [5] = assay: Block of apomorphine-induced response measured as stereotypies injected ip 60 min prior to apomorphine hydrochloride(1 mg/kg, sc); format: functional; summary of the method: as §1
D(2) dopamine receptor [6] = target: T1, D(2) dopamine receptor; assay: Inhibition of [3H]spiperone binding to rat striatal dopamine receptor D2 was determined in vitro
Summary of the method: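 Rat striatal membranes in 0.05 M Tris-HCl pH 7.6 with 0.1% ascorbic acid and salts, at 5 mg wet weight/mL. Incubated with [3H]spiperone at 37 °C for 10 min. Nonspecific binding defined with 1 μM (+)-butaclamol. Bound ligand separated by glass-fibre filtration and counted by liquid scintillation. IC50 by log-logit regression.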

[7] = Rattus norvegicus, read-out: ED50

T1 sequence (P61169 whole entry): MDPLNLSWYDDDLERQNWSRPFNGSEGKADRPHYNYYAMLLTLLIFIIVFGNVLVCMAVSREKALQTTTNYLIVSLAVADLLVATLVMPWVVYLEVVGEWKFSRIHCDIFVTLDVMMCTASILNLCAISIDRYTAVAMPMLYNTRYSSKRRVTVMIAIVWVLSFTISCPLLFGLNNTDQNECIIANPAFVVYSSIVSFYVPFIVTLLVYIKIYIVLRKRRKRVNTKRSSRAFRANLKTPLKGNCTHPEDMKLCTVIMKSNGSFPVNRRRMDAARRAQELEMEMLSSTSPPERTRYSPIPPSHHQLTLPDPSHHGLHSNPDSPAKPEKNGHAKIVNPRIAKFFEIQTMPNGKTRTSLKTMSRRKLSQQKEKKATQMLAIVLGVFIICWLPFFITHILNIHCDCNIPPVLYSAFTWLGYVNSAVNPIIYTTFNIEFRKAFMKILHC

Compound: CCN1CCC[C@H]1CNC(=O)c1cc(Br)cc(OC)c1OC
ED50 (Rattus norvegicus [1]): 0.39 µmol/kg
Ki (D(2) dopamine receptor [2]): 0.018 nM
ED50 (Rattus norvegicus [3]): 0.005 µmol/kg

Compound: CCN1CCC[C@H]1CNC(=O)c1c(O)c(Br)cc(OC)c1OC
ED50 (Rattus norvegicus [1]): 0.13 µmol/kg

Compound: COc1ccc(Br)c(O)c1C(=O)NCC1CCCN1Cc1ccccc1 (single isomer, unassigned)
ED50 (Rattus norvegicus [4]): >80 µM/kg
ED50 (Rattus norvegicus [5]): >80 µM/kg
IC50 (D(2) dopamine receptor [6]): 2680 nM

Compound: COc1ccc(Br)c(O)c1C(=O)NC1CCN(Cc2ccccc2)CC1
IC50 (D(2) dopamine receptor [6]): 41 nM

Compound: COc1cc(Br)c(O)c(C(=O)NC[C@H]2CCCN2Cc2ccc(F)cc2)c1OC
ED50 (Rattus norvegicus [4]; [7]): 1.5 µmol/kg
ED50 (Rattus norvegicus [5]; [7]): 2.4 µmol/kg
ED50 (Rattus norvegicus [1]): 13 µmol/kg
Ki (D(2) dopamine receptor [2]): 0.19 nM
ED50 (Rattus norvegicus [3]): 1.3 µmol/kg

Compound: CCN1CCC[C@H]1CNC(=O)c1c(O)c(Cl)cc(Cl)c1OC [RACLOPRIDE]
ED50 (Rattus norvegicus [1]): 10 µmol/kg

Compound: CCN1CCC[C@H]1CNC(=O)c1c(OC)ccc(Br)c1O
ED50 (Rattus norvegicus [1]): 1 µmol/kg
ED50 (Rattus norvegicus [3]): 0.6 µmol/kg

Compound: COc1cc(Br)cc(C(=O)NC[C@@H]2CCCN2Cc2ccc(F)cc2)c1OC
IC50 (D(2) dopamine receptor [6]): 126 nM

Compound: COc1c(Cl)cc(Cl)c(OC)c1C(=O)NC[C@H]1CCCN1Cc1ccc(F)cc1
IC50 (D(2) dopamine receptor [6]): 2380 nM

Compound: COc1cc(Br)c(OC)c(C(=O)NC[C@H]2CCCN2Cc2ccc(F)cc2)c1OC
IC50 (D(2) dopamine receptor [6]): 2210 nM

Compound: CCc1cc(Cl)c(OC)c(C(=O)NC[C@H]2CCCN2Cc2ccc(F)cc2)c1O
IC50 (D(2) dopamine receptor [6]): 29 nM

Compound: CCN1CCC[C@H]1CNC(=O)c1cccc(OC)c1OC
IC50 (D(2) dopamine receptor [6]): 52 nM

Compound: COc1cc(Br)c(OC)c(C(=O)NC[C@H]2CCCN2Cc2ccc(F)cc2)c1O
IC50 (D(2) dopamine receptor [6]): 124 nM

Compound: CCN1CCC[C@H]1CNC(=O)c1c(OC)c(Cl)cc(Cl)c1OC
IC50 (D(2) dopamine receptor [6]): > 10000 nM

Compound: COc1cc(Br)c(OC)c(C(=O)NC[C@H]2CCCN2Cc2ccccc2)c1OC
IC50 (D(2) dopamine receptor [6]): 1860 nM

Compound: COc1c(Cl)cc(Cl)c(OC)c1C(=O)NC1CCN(Cc2ccccc2)CC1
IC50 (D(2) dopamine receptor [6]): 3450 nM

Compound: COc1ccc(Br)c(O)c1C(=O)NCC1CCCN1Cc1ccccc1 (racemic)
IC50 (D(2) dopamine receptor [6]): 36 nM

Second part, led by results:

IC50 (D(2) dopamine receptor [6]): 28 nM
Ki (D(2) dopamine receptor [2]): 0.43 nM
Compound: COc1ccc(Br)c(O)c1C(=O)NC[C@H]1CCCN1Cc1ccc(F)cc1
ED50 (Rattus norvegicus [4]; [7]): 2 µmol/kg
ED50 (Rattus norvegicus [5]; [7]): 13.2 µmol/kg
ED50 (Rattus norvegicus [1]): 27 µmol/kg
ED50 (Rattus norvegicus [3]): 1.7 µmol/kg

IC50 (D(2) dopamine receptor [6]): 0.36 nM
Compound: COc1cc(Br)c(O)c(C(=O)NC2CCN(Cc3ccccc3)CC2)c1OC

IC50 (D(2) dopamine receptor [6]): 9.4 nM
Compound: CCc1cc(Cl)c(OC)c(C(=O)NC2CCN(Cc3ccccc3)CC2)c1O

IC50 (D(2) dopamine receptor [6]): 18 nM
Ki (D(2) dopamine receptor [2]): 0.8 nM
Compound: COc1ccc(Br)c(O)c1C(=O)NC[C@H]1CCCN1Cc1ccccc1
ED50 (Rattus norvegicus [4]): 5.6 µM/kg
ED50 (Rattus norvegicus [5]): 18.6 µM/kg

IC50 (D(2) dopamine receptor [6]): 21 nM
Compound: COc1cccc(C(=O)NC[C@H]2CCCN2Cc2ccccc2)c1OC

IC50 (D(2) dopamine receptor [6]): 5.4 nM
Compound: COc1c(Cl)cc(Cl)c(O)c1C(=O)NC1CCN(Cc2ccccc2)CC1

IC50 (D(2) dopamine receptor [6]): 0.65 nM
Compound: COc1cc(Br)cc(C(=O)NC[C@H]2CCCN2Cc2ccc(F)cc2)c1OC

IC50 (D(2) dopamine receptor [6]): 1.4 nM
Ki (D(2) dopamine receptor [2]): 0.024 nM
Compound: COc1cc(Br)cc(C(=O)NC[C@H]2CCCN2Cc2ccccc2)c1OC
ED50 (Rattus norvegicus [4]; [7]): 1.2 µmol/kg
ED50 (Rattus norvegicus [5]; [7]): 1.4 µmol/kg

IC50 (D(2) dopamine receptor [6]): 21 nM
Compound: COc1c(Cl)cc(Cl)c(O)c1C(=O)NC[C@H]1CCCN1Cc1ccc(F)cc1

IC50 (D(2) dopamine receptor [6]): 6.3 nM
Compound: COc1cccc(C(=O)NC2CCN(Cc3ccccc3)CC2)c1OC

Reference: ChEMBL document CHEMBL1125646, “Potential antipsychotic agents. 9. Synthesis and stereoselective dopamine D-2 receptor blockade of a potent class of substituted (R)-N-[(1-benzyl-2-pyrrolidinyl)methyl]benzamides. Relations to other side chain congeners” (J Med Chem, 1991)
